Results as given in ChEMBL document CHEMBL5724801, “EUbOPEN Chemogenomics Library - Multiplex” (2024).
Several values for one entry are separate records, joined by “and”; a condition that tells them apart may be missing. Equal values may be shown once.

Tested on: HEK-293T
Assay: Multiplex assay against HEK293T
Assay type: toxicity, cell-based
Settings: human
In short: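 Phenotypes for tubulin, mitochondrial mass and membrane permeability are expressed as per cents of healthy-nucleus cells. Cells were stained live at seeding with Hoechst33342, BioTracker Green Microtubule Cytoskeleton Dye, MitoTracker Red and Annexin V Alexa Fluor 680, then imaged after compound addition on a CQ1 microscope at 37°C and 5% CO2. Machine-learning gating in CellPathfinder separated Hoechst high-intensity objects from normal cells, divided normal cells by nuclear state (healthy, pyknosed, fragmented) and divided pyknosed cells into mitotic or apoptotic.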

[1] = 12 h, 1 µM, compound concentration 1 uM
[2] = 12 h, 10 µM, compound concentration 10 uM
[3] = 24 h, 1 µM, compound concentration 1 uM
[4] = 24 h, 10 µM, compound concentration 10 uM
[5] = 48 h, 1 µM, compound concentration 1 uM
[6] = 48 h, 10 µM, compound concentration 10 uM

`Cc1c(CC(=O)O)c2cccnc2n1Cc1ccc(S(C)(=O)=O)cc1C(F)(F)F` [FEVIPIPRANT] was tested, and the “Population Apoptotic (%)” value [1] was 27% and 41%, the “Population Fragmented Nuclei (%)” value [1] was 6% and 7% and the “Population Healthy Nuclei (%)” value [1] was 83% and 79%. The “Population Hoechst High Intensity Objects (%)” value [1] was 5% and 7%, the “Population Membrane Permeable-Phenotype (%)” value [1] was 0% and the “Population Mitochondria Different-Phenotype (%)” value [1] was 32% and 52%. For the same compound, the “Population Mitotic Cells (%)” value [1] was 72% and 58%, the “Population Normal (%)” value [1] was 94% and 92% and the “Population Pyknosed Nuclei (%)” value [1] was 9% and 12%. For the same compound, the “Population Tubulin-Different-Phenotype (%)” value [1] was 22% and 16%, the “Total Cell Count” value [1] was 471 and 370 and the “Population Apoptotic (%)” value [2] was 33% and 52%. For the same compound, the “Population Fragmented Nuclei (%)” value [2] was 5% and 11%, the “Population Healthy Nuclei (%)” value [2] was 80% and 75% and the “Population Hoechst High Intensity Objects (%)” value [2] was 6% and 10%. The “Population Membrane Permeable-Phenotype (%)” value [2] was 0%, the “Population Mitochondria Different-Phenotype (%)” value [2] was 46% and 66% and the “Population Mitotic Cells (%)” value [2] was 66% and 47%. For the same compound, the “Population Normal (%)” value [2] was 93% and 89%, the “Population Pyknosed Nuclei (%)” value [2] was 13% and 12% and the “Population Tubulin-Different-Phenotype (%)” value [2] was 29% and 32%. For the same compound, the “Total Cell Count” value [2] was 417 and 303, the “Population Apoptotic (%)” value [3] was 22% and 43% and the “Population Fragmented Nuclei (%)” value [3] was 8% and 7%. The “Population Healthy Nuclei (%)” value [3] was 81% and 82%, the “Population Hoechst High Intensity Objects (%)” value [3] was 3% and 4% and the “Population Membrane Permeable-Phenotype (%)” value [3] was 1% and 0%. For the same compound, the “Population Mitochondria Different-Phenotype (%)” value [3] was 18% and 37%, the “Population Mitotic Cells (%)” value [3] was 77% and 56% and the “Population Normal (%)” value [3] was 96% and 95%. The “Population Pyknosed Nuclei (%)” value [3] was 10%, the “Population Tubulin-Different-Phenotype (%)” value [3] was 18% and 14% and the “Total Cell Count” value [3] was 637 and 457. The “Population Apoptotic (%)” value [4] was 33% and 50%, the “Population Fragmented Nuclei (%)” value [4] was 8% and 9% and the “Population Healthy Nuclei (%)” value [4] was 80% and 81%. The “Population Hoechst High Intensity Objects (%)” value [4] was 5% and 11%, the “Population Membrane Permeable-Phenotype (%)” value [4] was 0% and the “Population Mitochondria Different-Phenotype (%)” value [4] was 31% and 44%. The “Population Mitotic Cells (%)” value [4] was 66% and 50%, the “Population Normal (%)” value [4] was 94% and 88% and the “Population Pyknosed Nuclei (%)” value [4] was 10% and 8%. For the same compound, the “Population Tubulin-Different-Phenotype (%)” value [4] was 20%, the “Total Cell Count” value [4] was 499 and 334 and the “Population Apoptotic (%)” value [5] was 16% and 20%. For the same compound, the “Population Fragmented Nuclei (%)” value [5] was 13% and 11%, the “Population Healthy Nuclei (%)” value [5] was 79% and 82% and the “Population Hoechst High Intensity Objects (%)” value [5] was 1% and 2%. The “Population Membrane Permeable-Phenotype (%)” value [5] was 2% and 0%, the “Population Mitochondria Different-Phenotype (%)” value [5] was 12% and 16% and the “Population Mitotic Cells (%)” value [5] was 83% and 79%. The “Population Normal (%)” value [5] was 98% and 97%, the “Population Pyknosed Nuclei (%)” value [5] was 7% and 6% and the “Population Tubulin-Different-Phenotype (%)” value [5] was 12% and 10%. The “Total Cell Count” value [5] was 1065 and 713, the “Population Apoptotic (%)” value [6] was 29% and 45% and the “Population Fragmented Nuclei (%)” value [6] was 14%. The “Population Healthy Nuclei (%)” value [6] was 78% and 77%, the “Population Hoechst High Intensity Objects (%)” value [6] was 4% and 7% and the “Population Membrane Permeable-Phenotype (%)” value [6] was 0% and 1%. For the same compound, the “Population Mitochondria Different-Phenotype (%)” value [6] was 24% and 22%, the “Population Mitotic Cells (%)” value [6] was 70% and 55% and the “Population Normal (%)” value [6] was 95% and 92%. The “Population Pyknosed Nuclei (%)” value [6] was 7% and 8%, the “Population Tubulin-Different-Phenotype (%)” value [6] was 14% and 17% and the “Total Cell Count” value [6] was 794 and 491.

In the case of `Nc1nccc(-c2ccn3c(N)nccc23)n1`, the “Population Apoptotic (%)” value [1] was 15.46% and 10.1%, the “Population Fragmented Nuclei (%)” value [1] was 3.18% and 4.55% and the “Population Healthy Nuclei (%)” value [1] was 68.79% and 31.17%. The “Population Hoechst High Intensity Objects (%)” value [1] was 0%, the “Population Membrane Permeable-Phenotype (%)” value [1] was 0.42% and 2.08% and the “Population Mitochondria Different-Phenotype (%)” value [1] was 32.35% and 27.08%. For the same compound, the “Population Mitotic Cells (%)” value [1] was 84.54% and 89.9%, the “Population Normal (%)” value [1] was 100% and the “Population Pyknosed Nuclei (%)” value [1] was 28.03% and 64.29%. The “Total Cell Count” value [1] was 346 and 154, the “Population Apoptotic (%)” value [2] was 15.73% and 12.77% and the “Population Fragmented Nuclei (%)” value [2] was 2.41% and 4.48%. The “Population Healthy Nuclei (%)” value [2] was 66.9% and 25.37%, the “Population Hoechst High Intensity Objects (%)” value [2] was 0.34% and 0% and the “Population Membrane Permeable-Phenotype (%)” value [2] was 1.03% and 0%. The “Population Mitochondria Different-Phenotype (%)” value [2] was 38.66% and 17.65%, the “Population Mitotic Cells (%)” value [2] was 84.27% and 87.23% and the “Population Normal (%)” value [2] was 99.66% and 100%. For the same compound, the “Population Pyknosed Nuclei (%)” value [2] was 30.69% and 70.15%, the “Total Cell Count” value [2] was 291 and 134 and the “Population Apoptotic (%)” value [3] was 20.19% and 15.91%. For the same compound, the “Population Fragmented Nuclei (%)” value [3] was 1.49% and 2.84%, the “Population Healthy Nuclei (%)” value [3] was 76.43% and 34.75% and the “Population Hoechst High Intensity Objects (%)” value [3] was 0% and 2.08%. For the same compound, the “Population Membrane Permeable-Phenotype (%)” value [3] was 1.11% and 4.08%, the “Population Mitochondria Different-Phenotype (%)” value [3] was 17.78% and 20.41% and the “Population Mitotic Cells (%)” value [3] was 79.81% and 84.09%. For the same compound, the “Population Normal (%)” value [3] was 100% and 97.92%, the “Population Pyknosed Nuclei (%)” value [3] was 22.08% and 62.41% and the “Population Tubulin-Different-Phenotype (%)” value [3] was 14.44% and 12.24%. For the same compound, the “Population Apoptotic (%)” value [4] was 20.31% and 14.47%, the “Population Fragmented Nuclei (%)” value [4] was 1.23% and 6.87% and the “Population Healthy Nuclei (%)” value [4] was 79.14% and 35.11%. The “Population Hoechst High Intensity Objects (%)” value [4] was 0.61% and 0%, the “Population Membrane Permeable-Phenotype (%)” value [4] was 0% and 2.17% and the “Population Mitochondria Different-Phenotype (%)” value [4] was 20.93% and 19.57%. The “Population Mitotic Cells (%)” value [4] was 79.69% and 85.53%, the “Population Normal (%)” value [4] was 99.39% and 100% and the “Population Pyknosed Nuclei (%)” value [4] was 19.63% and 58.02%. The “Population Tubulin-Different-Phenotype (%)” value [4] was 11.63% and 8.7%, the “Total Cell Count” value [4] was 328 and 131 and the “Population Apoptotic (%)” value [5] was 8% and 18.75%. The “Population Fragmented Nuclei (%)” value [5] was 5.17% and 4.03%, the “Population Healthy Nuclei (%)” value [5] was 89.44% and 63.76% and the “Population Hoechst High Intensity Objects (%)” value [5] was 0.11% and 0.67%. The “Population Membrane Permeable-Phenotype (%)” value [5] was 5.66% and 3.16%, the “Population Mitochondria Different-Phenotype (%)” value [5] was 18.92% and 21.05% and the “Population Mitotic Cells (%)” value [5] was 92% and 81.25%. The “Population Normal (%)” value [5] was 99.89% and 99.33%, the “Population Apoptotic (%)” value [6] was 20% and 39.39% and the “Population Fragmented Nuclei (%)” value [6] was 5.81% and 7.8%. For the same compound, the “Population Healthy Nuclei (%)” value [6] was 85.77% and 68.79%, the “Population Hoechst High Intensity Objects (%)” value [6] was 0.37% and 1.4% and the “Population Membrane Permeable-Phenotype (%)” value [6] was 1.31% and 2.06%. For the same compound, the “Population Mitochondria Different-Phenotype (%)” value [6] was 36.24% and 23.71%, the “Population Mitotic Cells (%)” value [6] was 80% and 60.61% and the “Population Normal (%)” value [6] was 99.63% and 98.6%. The “Population Pyknosed Nuclei (%)” value [6] was 8.43% and 23.4%.
